How the values were obtained:
[1] = test system: patients with recurrent and metastatic nasopharyngeal carcinoma (RM-NPC); experiment: Safety and tolerability; assay type: in vivo, human
Outline: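 Safety was the primary endpoint, assessed separately in two randomised arms of pretreated RM-NPC patients given test compound 10 mg orally: daily on a 4-week cycle, or 3 weeks on/1 week off. Adverse events were graded by CTCAE version 4.03. The safety set comprised patients who took at least one dose. TEAEs and TRAEs, including those leading to dose reduction, interruption or discontinuation, were tabulated per arm.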

Plasma pharmacokinetics = assay type: in vivo, human; settings: for AUC(0-t) / AUC / Vd/F / half-life / k el: human, plasma, 10 mg; for AUC(0-t): AUC0-t; for AUC: AUCss; for Vd/F: V z/F
Outline: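 Test compound was given at 10 mg orally, either continuously daily or 3 weeks on/1 week off. Plasma PK was sampled on cycle 1 day 1 after a single dose for Tmax, Cmax, AUC0-24h, AUC0-t, AUC0-∞, λz, t1/2, CL/F, Vz/F, %AUCex and MRT. After multiple doses, steady-state parameters were Css max/min/avg, Tss,max, AUCss, CLss/F, Vss/F, %Fluctuation and accumulation ratios. […]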

[2] = GeoMean(%CVb), single dose, C1D1, continuous arm (n = 5)
[3] = GeoMean(%CVb), single dose, C1D1, intermittent arm (n = 4)

**Q.** With `CNC(=O)c1cccc2cc(Oc3ccnc4cc(OCC5(N)CC5)c(OC)cc34)ccc12` [Lucitanib] as the compound, how does the “patients with at least one TEAE” value ([1]; all patients, both arms) read?
**A.** The value was “All patients”.

**Q.** What about the “serious TRAEs” value ([1]; all patients, both arms) of the same compound?
**A.** Its value is “No patients experienced serious TRAEs”.

**Q.** What about the “patients with Grade ≥3 related TEAEs” value ([1]; all patients, both arms (7/20)) of the same compound?
**A.** Its value is 35%.

**Q.** And the “TRAE: Hypothyroidism” value ([1]; continuous arm)?
**A.** The value was 60%.

**Q.** What about the “grade ≥3 TRAE: decreased platelet count” value ([1]; continuous arm) of the same compound?
**A.** The value was 10%.

**Q.** And the “grade ≥3 TRAE: hypertension” value ([1]; continuous arm)?
**A.** Its value is 30%.

**Q.** And the “grade ≥3 TRAE: increased AST” value ([1]; continuous arm)?
**A.** Its value is 10%.

**Q.** What about the “grade ≥3 TRAE: proteinuria” value ([1]; continuous arm) of the same compound?
**A.** The value was 20%.

**Q.** And the “patients with at least one treatment-related AE (TRAE)” value ([1]; continuous arm)?
**A.** The value was “One hundred”.

**Q.** And the “patients with Grade ≥3 related TEAEs” value ([1]; continuous arm (5/10))?
**A.** Its value is 50%.

**Q.** What about the “patients with Grade ≥3 related TRAEs” value ([1]; continuous arm (5/10)) of the same compound?
**A.** Its value is 50%.

**Q.** And the “Drug-related AE: Cough” value ([1]; continuous arm, n = 10)?
**A.** The value was 2 (20.0) n (%).

**Q.** What about the “Drug-related AE: Diarrhea” value ([1]; continuous arm, n = 10) of the same compound?
**A.** Its value is 3 (30.0) n (%).

**Q.** What about the “Drug-related AE: Epistaxis” value ([1]; continuous arm, n = 10) of the same compound?
**A.** The value was 5 (50.0) n (%).

**Q.** And the “Drug-related AE: Free thyroxine decreased” value ([1]; continuous arm, n = 10)?
**A.** The value was 3 (30.0) n (%).

**Q.** What about the “Drug-related AE: Hypertension” value ([1]; continuous arm, n = 10) of the same compound?
**A.** Its value is 10 (100.0) n (%).

**Q.** And the “Drug-related AE: Hypochloremia” value ([1]; continuous arm, n = 10)?
**A.** The value was 3 (30.0) n (%).

**Q.** What about the “Drug-related AE: Platelet count decreased” value ([1]; continuous arm, n = 10) of the same compound?
**A.** Its value is 3 (30.0) n (%).

**Q.** What about the “Drug-related AE: Proteinuria” value ([1]; continuous arm, n = 10) of the same compound?
**A.** Its value is 10 (100.0) n (%).

**Q.** What about the “Drug-related AE: Skin rash” value ([1]; continuous arm, n = 10) of the same compound?
**A.** Its value is 3 (30.0) n (%).

**Q.** What about the “Drug-related AE: TSH increased” value ([1]; continuous arm, n = 10) of the same compound?
**A.** The value was 3 (30.0) n (%).

**Q.** What about the “Drug-related adverse events: All” value ([1]; continuous arm, n = 10) of the same compound?
**A.** The value was 10 (100.0) n (%).

**Q.** What about the “Grade ≥3 TEAE” value ([1]; continuous arm, n = 10) of the same compound?
**A.** The value was 5 (50) n (%).

**Q.** What about the “Grade ≥3 TRAE” value ([1]; continuous arm, n = 10) of the same compound?
**A.** Its value is 5 (50) n (%).

**Q.** What about the “Serious TRAE” value ([1]; continuous arm, n = 10) of the same compound?
**A.** The value was 0 n (%).

**Q.** And the “TRAE lead to dose discontinuation” value ([1]; continuous arm, n = 10)?
**A.** Its value is 0 n (%).

**Q.** What about the “TRAE lead to dose interruption” value ([1]; continuous arm, n = 10) of the same compound?
**A.** The value was 5 (50) n (%).

**Q.** And the “TRAE: Hypothyroidism” value ([1]; intermittent arm)?
**A.** Its value is 50%.

**Q.** And the “grade ≥3 TRAE: decreased platelet count” value ([1]; intermittent arm)?
**A.** Its value is 0%.

**Q.** And the “grade ≥3 TRAE: hypertension” value ([1]; intermittent arm)?
**A.** The value was 0%.

**Q.** What about the “grade ≥3 TRAE: increased AST” value ([1]; intermittent arm) of the same compound?
**A.** Its value is 0%.

**Q.** And the “grade ≥3 TRAE: proteinuria” value ([1]; intermittent arm)?
**A.** Its value is 0%.

**Q.** And the “patients with at least one treatment-related AE (TRAE)” value ([1]; intermittent arm)?
**A.** Its value is 90%.

**Q.** What about the “Drug-related AE: AST increased” value ([1]; intermittent arm, n = 10) of the same compound?
**A.** The value was 0 n (%).

**Q.** And the “Drug-related AE: Backache” value ([1]; intermittent arm, n = 10)?
**A.** The value was 0 n (%).

**Q.** What about the “Drug-related AE: Cough” value ([1]; intermittent arm, n = 10) of the same compound?
**A.** Its value is 3 (30.0) n (%).

**Q.** And the “Drug-related AE: Diarrhea” value ([1]; intermittent arm, n = 10)?
**A.** Its value is 0 n (%).

**Q.** And the “Drug-related AE: Free thyroxine decreased” value ([1]; intermittent arm, n = 10)?
**A.** The value was 1 (10.0) n (%).

**Q.** And the “Drug-related AE: Hypochloremia” value ([1]; intermittent arm, n = 10)?
**A.** Its value is 1 (10.0) n (%).

**Q.** What about the “Drug-related AE: Hypothyroidism” value ([1]; intermittent arm, n = 10) of the same compound?
**A.** The value was 5 (50.0) n (%).

**Q.** What about the “Drug-related AE: Platelet count decreased” value ([1]; intermittent arm, n = 10) of the same compound?
**A.** Its value is 1 (10.0) n (%).

**Q.** What about the “Drug-related AE: Proteinuria” value ([1]; intermittent arm, n = 10) of the same compound?
**A.** Its value is 5 (50.0) n (%).

**Q.** What about the “Drug-related AE: Serum creatinine (Scr) increased” value ([1]; intermittent arm, n = 10) of the same compound?
**A.** The value was 1 (10.0) n (%).

**Q.** And the “Drug-related AE: Skin rash” value ([1]; intermittent arm, n = 10)?
**A.** Its value is 0 n (%).

**Q.** And the “Drug-related AE: TSH increased” value ([1]; intermittent arm, n = 10)?
**A.** Its value is 1 (10.0) n (%).

**Q.** And the “Drug-related AE: Weight loss” value ([1]; intermittent arm, n = 10)?
**A.** Its value is 0 n (%).

**Q.** And the “Grade ≥3 TEAE” value ([1]; intermittent arm, n = 10)?
**A.** Its value is 2 (20) n (%).

**Q.** What about the “Grade ≥3 TRAE” value ([1]; intermittent arm, n = 10) of the same compound?
**A.** Its value is 0 n (%).

**Q.** What about the “Serious TRAE” value ([1]; intermittent arm, n = 10) of the same compound?
**A.** The value was 0 n (%).

**Q.** And the “TRAE lead to dose discontinuation” value ([1]; intermittent arm, n = 10)?
**A.** Its value is 1 (10) n (%).

**Q.** And the “TRAE lead to dose interruption” value ([1]; intermittent arm, n = 10)?
**A.** Its value is 2 (20) n (%).

**Q.** What about the “TRAE lead to dose reduction” value ([1]; intermittent arm, n = 10) of the same compound?
**A.** The value was 0 n (%).

**Q.** And the “time at which steady state is reached (trough levels)” value (Plasma pharmacokinetics; 10 mg p.o. once daily)?
**A.** Its value is ≤ 15 days.

**Q.** And the AUC(0-t) (Plasma pharmacokinetics; [2])?
**A.** The AUC(0-t) was 2370 ng·h/mL.

**Q.** And the AUC(0-t) (Plasma pharmacokinetics; [3])?
**A.** Its AUC(0-t) is 2720 ng·h/mL.

**Q.** And the AUC (Plasma pharmacokinetics; GeoMean(%CVb), multiple dose, C1D15, continuous arm (n=5))?
**A.** Its AUC is 6170 ng·h/mL.

**Q.** What about the AUC (Plasma pharmacokinetics; GeoMean(%CVb), multiple dose, C1D15, intermittent arm (n=4)) of the same compound?
**A.** The AUC was 9160 ng·h/mL.

**Q.** And the AUC (Plasma pharmacokinetics; Mean ± SD, multiple dose, C1D15, continuous arm (n=5))?
**A.** Its AUC is 6670 ± 2630 ng·h/mL.

**Q.** What about the AUC (Plasma pharmacokinetics; Mean ± SD, multiple dose, C1D15, intermittent arm (n=4)) of the same compound?
**A.** Its AUC is 9680 ± 3710 ng·h/mL.

**Q.** And the Vd/F (Plasma pharmacokinetics; [2])?
**A.** The Vd/F was 68 L.

**Q.** And the Vd/F (Plasma pharmacokinetics; [3])?
**A.** The Vd/F was 58.1 L.

**Q.** What about the Vd/F (Plasma pharmacokinetics; Mean ± SD, single dose, C1D1, continuous arm (n = 5)) of the same compound?
**A.** Its Vd/F is 75.2 ± 40.2 L.

**Q.** What about the Vd/F (Plasma pharmacokinetics; Mean ± SD, single dose, C1D1, intermittent arm (n = 4)) of the same compound?
**A.** Its Vd/F is 60.8 ± 19.8 L.

**Q.** What about the half-life (Plasma pharmacokinetics; t 1/2, GeoMean(%CVb), single dose, C1D1, continuous arm (n = 5)) of the same compound?
**A.** The half-life was 1320 min.

**Q.** What about the half-life (Plasma pharmacokinetics; t 1/2, GeoMean(%CVb), single dose, C1D1, intermittent arm (n = 4)) of the same compound?
**A.** The half-life was 1320 min.

**Q.** What about the half-life (Plasma pharmacokinetics; t 1/2, Mean ± SD, single dose, C1D1, continuous arm (n = 5)) of the same compound?
**A.** Its half-life is 1430 ± 709 min.

**Q.** And the half-life (Plasma pharmacokinetics; t 1/2, Mean ± SD, single dose, C1D1, intermittent arm (n = 4))?
**A.** The half-life was 1490 ± 928 min.

**Q.** What about the k el (Plasma pharmacokinetics; λ z, GeoMean(%CVb), single dose, C1D1, continuous arm (n = 5)) of the same compound?
**A.** The k el was 8.33e-06 s⁻¹.

**Q.** What about the k el (Plasma pharmacokinetics; λ z, GeoMean(%CVb), single dose, C1D1, intermittent arm (n = 4)) of the same compound?
**A.** The k el was 8.33e-06 s⁻¹.

**Q.** What about the k el (Plasma pharmacokinetics; λ z, Mean ± SD, single dose, C1D1, continuous arm (n = 5)) of the same compound?
**A.** The k el was 8.33e-06 s⁻¹.

**Q.** What about the k el (Plasma pharmacokinetics; λ z, Mean ± SD, single dose, C1D1, intermittent arm (n = 4)) of the same compound?
**A.** The k el was 8.33e-06 s⁻¹.

**Q.** And the k el (Plasma pharmacokinetics; λz, Mean ± SD, multiple dose, C1D15, continuous arm (n=5))?
**A.** Its k el is 5.56e-06 s⁻¹.
